ChEMBL document CHEMBL5247675, “Antimicrobial Peptides Incorporating Halogenated Marine-Derived Amino Acid Substituents” (ACS Med Chem Lett, 2023)
Non-standard residues stand in square brackets, D forms with d. Residues, ends and D or L forms follow the SMILES beside them. *: point of attachment. Bip = N[C@@H](Cc1ccc(-c2ccccc2)cc1)C(=O)O; Lys(Me3) = C[N+](C)(C)CCCC[C@H](N)C(=O)O; NHPhenethyl = c1ccc(CCN*)cc1

Key:
Escherichia coli = experiment: Antimicrobial activity against Escherichia coli ATCC 25922 assessed as reduction in microbial growth incubated for 18 hrs by CLSI protocol based two fold serial dilution method; type: functional
Staphylococcus aureus = experiment: Antimicrobial activity against Staphylococcus aureus ATCC 29213 assessed as reduction in microbial growth incubated for 18 hrs by CLSI protocol based two fold serial dilution method; type: functional
Candida albicans = experiment: Antimicrobial activity against Candida albicans SC5314 assessed as reduction in microbial growth incubated for 48 hrs by CLSI protocol based broth microdilution method; type: functional
Cyberlindnera jadinii = experiment: Antimicrobial activity against clinical isolate Candida utilis SVB-Y1 assessed as reduction in microbial growth incubated for 48 hrs by CLSI protocol based broth microdilution method; type: functional; details: Williopsis jadinii
Outline: (§1)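 Clinical isolates of the fungi were subcultured from Auckland City Hospital. MICs were determined following Clinical and Laboratory Standards Institute recommended protocols.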

Aspergillus fumigatus = experiment: Antimicrobial activity against clinical isolate Aspergillus fumigatus SVB-F136 assessed as reduction in microbial growth incubated for 48 hrs by CLSI protocol based broth microdilution method; type: functional; outline: as §1
[1] = Hemolytic activity in human RBC assessed as hemolysis rate at 100 uM incubated for 45 mins by spectrophotometric assay relative to control; type: toxicity, cell-based, Erythrocyte; details: human red blood cells, read-out: Activity
Outline: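 Isolated, washed human erythrocytes were exposed to each compound at a single concentration of 100 μM. Percent hemolysis was recorded as a relative measure between compounds.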

[2] = Cytotoxicity against human HeLa cells assessed as reduction in cell viability incubated for 24 hrs by PrestoBlue assay; type: toxicity, cell-based
Outline: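 HeLa (human epithelial) cells were exposed to serial peptide dilutions from 1.4 to 87.5 μM for 24 h at 37 °C. Viability was read by PrestoBlue, and IC50 was taken from dose–response curves. There were two independent experiments, each in triplicate, reported as mean ± SD.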

[3] = Hemolytic activity in human RBC assessed as hemolysis rate incubated for 45 mins by spectrophotometric assay; type: toxicity, cell-based, Erythrocyte; details: human red blood cells

Row | MIC (Escherichia coli) | MIC (Staphylococcus aureus) | MIC (Candida albicans) | MIC (Cyberlindnera jadinii) | MIC (Aspergillus fumigatus) | Molecule | hemolysis at 0.75 h, 100 µM [1] | IC50 at 24 h [2] | EC50 at 45 min [3]
1 | 8 µM | 4 µM | 4 µM | 4 µM | 16 µM | COc1c(Br)cc(CCNC(=O)[C@H](CCCNC(=N)N)NC(=O)[C@H](Cc2ccc(-c3cc(Br)c(OC)c(Br)c3)cc2)NC(=O)[C@@H](N)CCCNC(=N)N)cc1Br | 1.62% | > 87.5 µM | 
2 | 2 µM | 2 µM | 4 µM | 2 µM | 8 µM | CC(C)(C)c1cc(C(C)(C)C)c2[nH]c(C(C)(C)C)c(C[C@H](NC(=O)[C@@H](N)CCCNC(=N)N)C(=O)N[C@@H](CCCNC(=N)N)C(=O)NCCc3ccccc3)c2c1 [LTX-109] | 4.23% | 46.6 µM | 222 µM
3 | > 64 µM | 32 µM | 2 µM | 2 µM | > 64 µM | COc1ccc(-c2ccc(C[C@H](NC(=O)[C@@H](N)CCCNC(=N)N)C(=O)N[C@@H](CCCNC(=N)N)C(=O)NCCc3ccccc3)cc2)cc1 | 0.4% | > 87.5 µM | 
4 | > 64 µM | > 64 µM | > 64 µM | 64 µM | > 64 µM | C[N+](C)(C)CCCC[C@H](NC(=O)[C@H](Cc1ccc(-c2ccccc2)cc1)NC(=O)[C@@H](N)CCCC[N+](C)(C)C)C(=O)NCCc1ccccc1 (H-[Lys(Me3)]-[Bip]-[Lys(Me3)]-NHPhenethyl) |  |  | 
5 | > 64 µM | > 64 µM | > 64 µM | 64 µM | ≥ 64 µM | N=C(N)NCCC[C@H](NC(=O)[C@H](Cc1ccc(-c2cc(Br)c(O)c(Br)c2)cc1)NC(=O)[C@@H](N)CCCNC(=N)N)C(=O)NCCc1cc(Br)c(O)c(Br)c1 |  |  | 
6 | > 64 µM | > 64 µM | > 64 µM | > 64 µM | > 64 µM | COc1c(Br)cc(C[C@H](NC(=O)CCCCC[N+](C)(C)C)C(=O)N[C@@H](CCCNC(=N)N)C(=O)NCCc2ccccc2)cc1Br |  |  | 
7 | > 64 µM | > 64 µM | > 64 µM | > 64 µM | > 64 µM | N=C(N)NCCC[C@H](NC(=O)[C@H](Cc1ccccc1)NC(=O)[C@@H](N)CCCNC(=N)N)C(=O)NCCc1ccccc1 (H-Arg-Phe-Arg-NHPhenethyl) | 0.33% |  | 
8 | > 64 µM | > 64 µM | > 64 µM | > 64 µM | > 64 µM | COc1c(Br)cc(C[C@H](NC(=O)[C@@H](N)CCCNC(=N)N)C(=O)N[C@@H](CCCNC(=N)N)C(=O)NCCc2c[nH]c3cc(Br)ccc23)cc1Br |  |  | 
9 | 16 µM | 8 µM | 2 µM | 2 µM | 16 µM | COc1c(Br)cc(CCNC(=O)[C@H](CCCNC(=N)N)NC(=O)[C@H](Cc2c[nH]c3cc(Br)ccc23)NC(=O)[C@@H](N)CCCNC(=N)N)cc1Br | 1.19% | > 87.5 µM | 
10 | > 64 µM | 64 µM | > 64 µM | 32 µM | > 64 µM | COc1c(Br)cc(CCNC(=O)[C@H](CCCCN)NC(=O)[C@H](Cc2cc(Br)c(OC)c(Br)c2)NC(=O)[C@@H](N)CCCCN)cc1Br |  |  | 
11 | > 64 µM | 64 µM | 8 µM | 8 µM | 64 µM | COc1c(Br)cc(CCNC(=O)[C@H](CCCNC(=N)N)NC(=O)[C@H](Cc2c[nH]c3ccccc23)NC(=O)[C@@H](N)CCCNC(=N)N)cc1Br | 0.35% |  | 
12 | 16 µM | 8 µM | 4 µM | 4 µM | 16 µM | COc1c(Br)cc(-c2ccc(C[C@H](NC(=O)[C@@H](N)CCCNC(=N)N)C(=O)N[C@@H](CCCNC(=N)N)C(=O)NCCc3ccccc3)cc2)cc1Br | 1.38% | > 87.5 µM | 
13 | 0.0625 µM | > 64 µM |  |  |  | POLYMYXIN B |  |  | 
14 | > 64 µM | > 64 µM | > 64 µM | > 64 µM | > 64 µM | C[N+](C)(C)CCCC[C@H](N)C(=O)N[C@@H](Cc1ccc(-c2ccccc2)cc1)C(=O)N[C@@H](CCCNC(=N)N)C(=O)NCCc1ccccc1 (H-[Lys(Me3)]-[Bip]-Arg-NHPhenethyl) |  |  | 
15 | > 64 µM | > 64 µM | > 64 µM | > 64 µM | > 64 µM | C[N+](C)(C)CCCC[C@H](NC(=O)[C@H](Cc1ccc(-c2ccccc2)cc1)NC(=O)[C@@H](N)CCCNC(=N)N)C(=O)NCCc1ccccc1 (H-Arg-[Bip]-[Lys(Me3)]-NHPhenethyl) |  |  | 
16 | 16 µM | 4 µM |  |  |  | CC1(C)S[C@@H]2[C@H](NC(=O)[C@H](N)c3ccc(O)cc3)C(=O)N2[C@H]1C(=O)O [AMOXICILLIN] |  |  | 
17 | > 64 µM | > 64 µM | 16 µM | 8 µM | 64 µM | COc1c(Br)cc(C[C@H](NC(=O)[C@@H](N)CCCNC(=N)N)C(=O)N[C@@H](CCCNC(=N)N)C(=O)NCCc2ccccc2)cc1Br | 0.34% |  | 
18 | > 64 µM | > 64 µM | 32 µM | 4 µM | > 64 µM | COc1ccc(CCNC(=O)[C@H](CCCNC(=N)N)NC(=O)[C@H](Cc2ccc(-c3ccc(OC)c(Br)c3)cc2)NC(=O)[C@@H](N)CCCNC(=N)N)cc1Br | 0.29% |  | 
19 | > 64 µM | > 64 µM | > 64 µM | > 64 µM | > 64 µM | C[N+](C)(C)CCCCC[C@H](N)C(=O)N[C@@H](Cc1ccc(-c2ccccc2)cc1)C(=O)N[C@@H](CCCNC(=N)N)C(=O)NCCc1ccccc1 |  |  | 

Row | Molecule | MIC (Escherichia coli) | MIC (Staphylococcus aureus) | MIC (Candida albicans) | MIC (Cyberlindnera jadinii) | MIC (Aspergillus fumigatus) | hemolysis at 0.75 h, 100 µM [1] | IC50 at 24 h [2] | EC50 at 45 min [3]
20 | N=C(N)NCCC[C@H](NC(=O)[C@@H](Cc1c[nH]c2cc(Br)ccc12)NC(=O)[C@@H](N)CCCNC(=N)N)C(=O)NCCc1ccccc1 | > 64 µM | > 64 µM | > 64 µM | 16 µM | > 64 µM | 0.27% |  | 
21 | N=C(N)NCCC[C@H](NC(=O)[C@H](Cc1c[nH]c2cc(Br)ccc12)NC(=O)[C@@H](N)CCCNC(=N)N)C(=O)NCCc1ccccc1 | > 64 µM | > 64 µM | 16 µM | 8 µM | > 64 µM | 0.29% | > 87.5 µM | 
22 | C[C@@H]1[C@H](O)[C@@H](C)/C=C/C=C/C=C/C=C/C=C/C=C/C=C/[C@H](O[C@@H]2O[C@H](C)[C@@H](O)[C@H](N)[C@@H]2O)C[C@@H]2O[C@](O)(C[C@@H](O)C[C@@H](O)[C@H](O)CC[C@@H](O)C[C@@H](O)CC(=O)O[C@H]1C)C[C@H](O)[C@H]2C(=O)O [AMPHOTERICIN B] |  |  | 1 µM | 2 µM | 4 µM |  |  | 
